Measurements: ChEMBL document CHEMBL2311328, “Molecular docking and synthesis of novel quinazoline analogues as inhibitors of transcription factors NF-κB activation and their anti-cancer activities” (2013)
Activity calls are given as the source filed them. The rule behind the calls is not given here.

Columns and labels:
HepG2 [1] = test: Cytotoxicity against human HepG2 cells assessed as cellular growth at 50 uM incubated for 1 hr prior to TNF alpha stimulation measured after 48 hrs by SRB assay; type: functional
In short: (§1)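 HepG2 cells in DMEM with 10% FBS and penicillin/streptomycin were allowed to adhere 24 h, and a T0 plate was fixed. Compound was given for 1 h at 37 °C, with or without 20 ng/ml TNFα, then 48 h more. Cells were stained with 0.4% SRB for 30 min at RT, washed in 1% acetic acid, and solubilized in 10 mM Tris. OD read at 515 nm; one-way ANOVA.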

HepG2 [2] = test: Inhibition of TNFalpha-induced NFkappaB (unknown origin)-dependent transcriptional activity expressed in human HepG2 cells at 1 uM incubated for 1 hr prior to TNFalpha induction measured after 6 hrs by dual-luciferase reporter gene assay; type: cell-based
In short: (§2)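 HepG2 cells in DMEM with 10% FBS were lipofectamine-transfected with 10 ng/well pGL4.32 NF-κB-Luc plus Renilla control. Compound in DMSO was given in fresh medium for 1 h at 37 °C, then TNFα (final 20 ng/ml) for 6 h. Cells were lysed in passive lysis buffer. Firefly light units were normalized to Renilla; one-way ANOVA.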

HepG2 [3] = test: Cytotoxicity against human HepG2 cells assessed as cellular growth at 50 uM after 48 hrs by SRB assay in absence of TNFalpha; type: functional; in short: as §1
T47D = test: Cytotoxicity against human T47D cells after 48 hrs by SRB assay; type: functional
In short: (§3)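 Screened by the NCI Developmental Therapeutics Program in dose-response format. GI50 was determined by the sulforhodamine B protocol.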

OVCAR-3 = test: Cytotoxicity against human OVCAR3 cells after 48 hrs by SRB assay; type: functional; conditions: OVCAR-3, 48 h; in short: as §3
CAKI-1 = test: Cytotoxicity against human Caki1 cells after 48 hrs by SRB assay; type: functional; conditions: CAKI-1, 48 h; in short: as §3
SW-620 = test: Cytotoxicity against human SW620 cells after 48 hrs by SRB assay; type: functional; conditions: SW-620, 48 h; in short: as §3
MDA-MB-231 = test: Cytotoxicity against human MDA-MB-231 cells after 48 hrs by SRB assay; type: functional; conditions: MDA-MB-231, 48 h; in short: as §3
M14 = test: Cytotoxicity against human M14 cells after 48 hrs by SRB assay; type: functional; conditions: M14, 48 h; in short: as §3
LOX IMVI = test: Cytotoxicity against human LOXIMVI cells after 48 hrs by SRB assay; type: functional; in short: as §3
SF-268 = test: Cytotoxicity against human SF268 cells after 48 hrs by SRB assay; type: functional; conditions: SF-268, 48 h; in short: as §3
MCF7 = test: Cytotoxicity against human MCF7 cells after 48 hrs by SRB assay; type: functional; conditions: MCF7, 48 h; in short: as §3
SNB-19 = test: Cytotoxicity against human SNB19 cells after 48 hrs by SRB assay; type: functional; conditions: SNB-19, 48 h; in short: as §3
RXF 393 = test: Cytotoxicity against human RXF393 cells after 48 hrs by SRB assay; type: functional; conditions: RXF 393, 48 h; in short: as §3
SNB-75 = test: Cytotoxicity against human SNB75 cells after 48 hrs by SRB assay; type: functional; conditions: SNB-75, 48 h; in short: as §3
HCC 2998 = test: Cytotoxicity against human HCC2998 cells after 48 hrs by SRB assay; type: functional; conditions: HCC 2998, 48 h; in short: as §3
SK-MEL-28 = test: Cytotoxicity against human SK-MEL-28 cells after 48 hrs by SRB assay; type: functional; conditions: SK-MEL-28, 48 h; in short: as §3
A498 = test: Cytotoxicity against human A498 cells after 48 hrs by SRB assay; type: functional; conditions: A498, 48 h; in short: as §3
HCT-116 = test: Cytotoxicity against human HCT116 cells after 48 hrs by SRB assay; type: functional; conditions: HCT-116, 48 h; in short: as §3
HCT-15 = test: Cytotoxicity against human HCT15 cells after 48 hrs by SRB assay; type: functional; conditions: HCT-15, 48 h; in short: as §3
UACC-62 = test: Cytotoxicity against human UACC62 cells after 48 hrs by SRB assay; type: functional; conditions: UACC-62, 48 h; in short: as §3
OVCAR-4 = test: Cytotoxicity against human OVCAR4 cells after 48 hrs by SRB assay; type: functional; conditions: OVCAR-4, 48 h; in short: as §3
UACC-257 = test: Cytotoxicity against human UACC257 cells after 48 hrs by SRB assay; type: functional; conditions: UACC-257, 48 h; in short: as §3
PC-3 = test: Cytotoxicity against human PC3 cells after 48 hrs by SRB assay; type: functional; conditions: PC-3, 48 h; in short: as §3
MDA-MB-435 = test: Cytotoxicity against human MDA-MB-435 cells after 48 hrs by SRB assay; type: functional; conditions: MDA-MB-435, 48 h; in short: as §3
DU-145 = test: Cytotoxicity against human DU145 cells after 48 hrs by SRB assay; type: functional; conditions: DU-145, 48 h; in short: as §3
TK-10 = test: Cytotoxicity against human TK10 cells after 48 hrs by SRB assay; type: functional; conditions: TK-10, 48 h; in short: as §3
[4] = Cytotoxicity against human NCI-ADR-RES cells after 48 hrs by SRB assay; type: functional; in short: as §3
SF-539 = test: Cytotoxicity against human SF539 cells after 48 hrs by SRB assay; type: functional; conditions: SF-539, 48 h; in short: as §3
[5] = Cytotoxicity against human SKOC3 cells after 48 hrs by SRB assay; type: functional; conditions: SKOC3, 48 h; in short: as §3
BT-549 = test: Cytotoxicity against human BT549 cells after 48 hrs by SRB assay; type: functional; conditions: BT-549, 48 h; in short: as §3
SK-MEL-2 = test: Cytotoxicity against human SK-MEL-2 cells after 48 hrs by SRB assay; type: functional; conditions: SK-MEL-2, 48 h; in short: as §3
Malme-3M = test: Cytotoxicity against human MALME-3M cells after 48 hrs by SRB assay; type: functional; in short: as §3
Hs-578T = test: Cytotoxicity against human Hs578T cells after 48 hrs by SRB assay; type: functional; in short: as §3
OVCAR-8 = test: Cytotoxicity against human OVCAR8 cells after 48 hrs by SRB assay; type: functional; conditions: OVCAR-8, 48 h; in short: as §3
786-0 = test: Cytotoxicity against human 786-0 cells after 48 hrs by SRB assay; type: functional; conditions: 786-0, 48 h; in short: as §3
SF-295 = test: Cytotoxicity against human SF295 cells after 48 hrs by SRB assay; type: functional; conditions: SF-295, 48 h; in short: as §3
U-251 = test: Cytotoxicity against human U251 cells after 48 hrs by SRB assay; type: functional; conditions: U-251, 48 h; in short: as §3
KM12 = test: Cytotoxicity against human KM12 cells after 48 hrs by SRB assay; type: functional; conditions: KM12, 48 h; in short: as §3
SN12C = test: Cytotoxicity against human SN12C cells after 48 hrs by SRB assay; type: functional; in short: as §3
UO-31 = test: Cytotoxicity against human UO31 cells after 48 hrs by SRB assay; type: functional; conditions: UO-31, 48 h; in short: as §3
IGROV-1 = test: Cytotoxicity against human IGROV1 cells after 48 hrs by SRB assay; type: functional; conditions: IGROV-1, 48 h; in short: as §3
COLO 205 = test: Cytotoxicity against human COLO205 cells after 48 hrs by SRB assay; type: functional; conditions: COLO 205, 48 h; in short: as §3
HepG2 [6] = test: Inhibition of TNFalpha-induced NFkappaB (unknown origin)-dependent transcriptional activity expressed in human HepG2 cells at 0.1 to 10 uM incubated for 1 hr prior to TNFalpha induction measured after 6 hrs by dual-luciferase reporter gene assay; type: cell-based; in short: as §2

Oc1ccc(Br)cc1CN1CCN(c2nc(-c3ccccc3)nc3ccccc23)CC1
Activity (HepG2 [1]): 13%
inhibition (HepG2 [2]): Active
Activity (HepG2 [3]): 15.5%

c1ccc(CN2CCN(c3nc(-c4ccccc4)nc4ccccc34)CC2)cc1
Activity (HepG2 [1]): 13.7%
inhibition (HepG2 [2]): Active
Activity (HepG2 [3]): 30.7%

c1ccc2c(NCCc3c[nH]c4ccccc34)ncnc2c1
GI50 (T47D): 12 µM
GI50 (OVCAR-3): 19.1 µM
GI50 (CAKI-1): 2.2 µM
GI50 (SW-620): 41.7 µM
GI50 (MDA-MB-231): 21.9 µM
GI50 (M14): 24.6 µM
GI50 (LOX IMVI): 15.5 µM
GI50 (SF-268): 34.7 µM
GI50 (MCF7): 11.2 µM
GI50 (SNB-19): 50.1 µM
GI50 (RXF 393): 30.9 µM
GI50 (SNB-75): 22.9 µM
GI50 (HCC 2998): 26.3 µM
GI50 (SK-MEL-28): 25.1 µM
GI50 (A498): 2.8 µM
GI50 (HCT-116): 6.3 µM
GI50 (HCT-15): 24 µM
GI50 (UACC-62): 14.1 µM
Activity (HepG2 [1]): -30%
GI50 (OVCAR-4): 1.5 µM
GI50 (UACC-257): 9.8 µM
GI50 (PC-3): 19.5 µM
GI50 (MDA-MB-435): 10.2 µM
GI50 (DU-145): 27.5 µM
GI50 (TK-10): 20.4 µM
GI50 [4]: 5.6 µM
GI50 (SF-539): 39.8 µM
GI50 [5]: 58.9 µM
GI50 (BT-549): 12.3 µM
GI50 (SK-MEL-2): 30.9 µM
GI50 (Malme-3M): 29.5 µM
GI50 (Hs-578T): 60.3 µM
GI50 (OVCAR-8): 5.5 µM
GI50 (786-0): 33.9 µM
GI50 (SF-295): 3.5 µM
GI50 (U-251): 30.9 µM
GI50 (KM12): 19.1 µM
GI50 (SN12C): 30.2 µM
inhibition (HepG2 [2]): Active
Activity (HepG2 [3]): -22.3%
GI50 (UO-31): 14.5 µM
GI50 (IGROV-1): 14.1 µM
GI50 (COLO 205): 28.2 µM

Oc1ccc(CN2CCN(c3ncnc4ccccc34)CC2)cc1
Activity (HepG2 [1]): -13.3%
inhibition (HepG2 [2]): Active
Activity (HepG2 [3]): -5.3%

Oc1ccccc1CN1CCN(c2ncnc3ccccc23)CC1
Activity (HepG2 [1]): -26%
inhibition (HepG2 [2]): Active
Activity (HepG2 [3]): -21.7%

c1ccc(-c2nc(NCCc3ccc4c(c3)OCO4)c3ccccc3n2)cc1
Activity (HepG2 [1]): -46.8%
inhibition (HepG2 [2]): Active
Activity (HepG2 [3]): -30.7%

Nc1ccc2ncnc(NCCc3ccc(Oc4ccccc4)cc3)c2c1
inhibition (HepG2 [6]): Active
